Measurements reported in ChEMBL document CHEMBL1124831, “Conjugate addition ligands of opioid antagonists. Methacrylate esters and ethers of 6 alpha- and 6 beta-naltrexol” (J Med Chem, 1990).

Tests used:
[1] = species on record: Mus musculus; assay: Antagonist activity against morphine was determined […] in mice using tail flick assay; assay type: functional
Procedure, shortened: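 Mouse tail-flick test against morphine given sc, run by the Committee on Problems of Drug Dependence. The antagonist dose giving 50% blockade (AD50, mg/kg) is reported with 95% confidence limits.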

[2] = molecular target: Mu-type opioid receptor (Bos taurus, UniProt P79350); assay: In vitro binding affinity against Opioid receptor mu 1 from bovine caudate nucleus determined in presence of [3H]DAGO (1 nM)
Procedure, shortened: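 Crude bovine striatal membranes were stored at -70 °C. […] Competitor was tested at five concentrations, with nonspecific binding defined by 10 μM naloxone. Incubation was 45 min at 25 °C in 50 mM Tris-HCl or potassium phosphate, pH 7.4, with 1 mM EDTA. Read-out was GF/B filtration and scintillation counting. IC50 is from duplicates or triplicates.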

[3] = molecular target: T1, Opioid receptors; mu/kappa/delta (Homo sapiens, UniProt P41145+P41143+P35372); assay: In vitro binding affinity against Opioid receptors from bovine caudate nucleus determined in presence of [3H]- bremazocine (0.5 nM); assay type: protein assay, Bos taurus; conditions: target entry is the homologue from another species
Procedure, shortened: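 Crude bovine striatal membranes were stored at -70 °C. Competitor was tested at five concentrations, with nonspecific binding defined by 10 μM naloxone. Incubation was 45 min at 25 °C in 50 mM Tris-HCl or potassium phosphate, pH 7.4, with 1 mM EDTA. Read-out was GF/B filtration and scintillation counting. IC50 is from duplicates or triplicates.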

[4] = molecular target: T1, Opioid receptors; mu/kappa/delta; conditions: Bos taurus; at 100 nM
[5] = molecular target: T1, Opioid receptors; mu/kappa/delta; conditions: Bos taurus; at 100 nM; remark: listed apart in the source
[6] = molecular target: T1, Opioid receptors; mu/kappa/delta; assay: Irreversible inhibition of 1 nM DAGO binding against Opioid receptors from protected bovine caudate membrane at 10 nM in presence of NaCl; parameters: scale not given: the % may be the effect or the level left; conditions: Bos taurus, target entry is the homologue from another species
[7] = molecular target: T1, Opioid receptors; mu/kappa/delta; assay: Irreversible inhibition of 1 nM DAGO binding against Opioid receptors from unwashed bovine caudate membrane at 10 nM in presence of NaCl; parameters: scale not given: the % may be the effect or the level left; conditions: Bos taurus, target entry is the homologue from another species
[8] = molecular target: T1, Opioid receptors; mu/kappa/delta; conditions: Bos taurus; at 20 nM
[9] = molecular target: T1, Opioid receptors; mu/kappa/delta; conditions: Bos taurus; at 20 nM; remark: listed apart in the source
[10] = molecular target: T1, Opioid receptors; mu/kappa/delta; conditions: Bos taurus; at 100 nM; remark: listed apart in the source
[11] = molecular target: T1, Opioid receptors; mu/kappa/delta; conditions: Bos taurus; at 100 nM; remark: listed apart in the source
[12] = molecular target: T1, Opioid receptors; mu/kappa/delta; conditions: Bos taurus; at 100 nM; remark: listed apart in the source
[13] = molecular target: T1, Opioid receptors; mu/kappa/delta; conditions: Bos taurus; at 20 nM; remark: listed apart in the source

T1 sequence (P35372 whole entry, looked up): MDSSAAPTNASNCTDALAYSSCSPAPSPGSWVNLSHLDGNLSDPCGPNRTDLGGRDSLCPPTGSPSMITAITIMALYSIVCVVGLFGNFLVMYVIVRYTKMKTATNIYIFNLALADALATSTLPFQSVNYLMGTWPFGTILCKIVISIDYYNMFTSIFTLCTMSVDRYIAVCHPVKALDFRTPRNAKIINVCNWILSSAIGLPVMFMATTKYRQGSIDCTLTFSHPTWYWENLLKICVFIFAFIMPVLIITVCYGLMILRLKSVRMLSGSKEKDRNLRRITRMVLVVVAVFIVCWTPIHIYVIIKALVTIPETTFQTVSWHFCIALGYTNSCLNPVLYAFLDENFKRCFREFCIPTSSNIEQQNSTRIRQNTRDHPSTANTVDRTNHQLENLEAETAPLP
T1 sequence (P41143 whole entry, looked up): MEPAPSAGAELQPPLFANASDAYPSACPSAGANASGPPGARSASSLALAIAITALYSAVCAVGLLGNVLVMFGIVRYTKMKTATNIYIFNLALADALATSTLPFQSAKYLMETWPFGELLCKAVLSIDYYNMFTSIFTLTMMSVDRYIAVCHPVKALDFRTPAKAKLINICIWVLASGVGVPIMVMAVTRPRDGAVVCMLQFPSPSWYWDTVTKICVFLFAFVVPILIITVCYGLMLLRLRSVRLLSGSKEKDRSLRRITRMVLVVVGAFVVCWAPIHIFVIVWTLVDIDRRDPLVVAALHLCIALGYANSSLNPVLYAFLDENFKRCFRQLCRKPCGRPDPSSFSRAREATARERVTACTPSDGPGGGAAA
T1 sequence (P41145 whole entry, looked up): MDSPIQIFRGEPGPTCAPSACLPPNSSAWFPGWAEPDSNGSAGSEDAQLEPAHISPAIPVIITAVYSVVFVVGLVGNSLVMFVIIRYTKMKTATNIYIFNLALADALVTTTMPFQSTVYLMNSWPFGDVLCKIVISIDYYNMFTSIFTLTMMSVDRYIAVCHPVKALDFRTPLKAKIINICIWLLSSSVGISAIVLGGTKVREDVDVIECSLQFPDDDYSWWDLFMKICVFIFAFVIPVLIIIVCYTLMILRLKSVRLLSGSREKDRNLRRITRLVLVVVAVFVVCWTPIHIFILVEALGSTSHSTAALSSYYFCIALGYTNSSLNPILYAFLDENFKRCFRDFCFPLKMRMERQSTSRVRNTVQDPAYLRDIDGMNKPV
Chain of Mu-type opioid receptor (P79350 whole entry): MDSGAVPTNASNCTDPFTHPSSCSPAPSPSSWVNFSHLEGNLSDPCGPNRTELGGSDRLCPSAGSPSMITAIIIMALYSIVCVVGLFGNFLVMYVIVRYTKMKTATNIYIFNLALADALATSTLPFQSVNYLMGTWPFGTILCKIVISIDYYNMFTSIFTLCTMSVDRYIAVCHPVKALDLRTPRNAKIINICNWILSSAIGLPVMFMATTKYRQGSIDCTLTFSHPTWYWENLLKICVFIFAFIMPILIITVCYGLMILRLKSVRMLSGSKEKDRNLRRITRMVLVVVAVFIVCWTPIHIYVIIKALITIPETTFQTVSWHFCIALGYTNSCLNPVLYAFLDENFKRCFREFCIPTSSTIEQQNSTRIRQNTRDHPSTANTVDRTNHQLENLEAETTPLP

SMILES | AD50 [1] | IC50 [2] | IC50 [3] | Control [4] | Control [5] | Control [6] | Control [7] | Control [8] | Control [9] | Control [10] | Control [11] | Control [12] | Control [13]
C=C(C)C(=O)OC1CCC2(O)C3Cc4ccc(O)c5c4[C@@]2(CCN3CC2CC2)C1O5 (some centres undefined) | 0.02 mg/kg | 1 nM | 5 nM | 39% | 100% |  |  |  |  |  |  |  | 
C=C(CO[C@@H]1CC[C@@]2(O)[C@H]3Cc4ccc(O)c5c4[C@@]2(CCN3CC2CC2)[C@H]1O5)C(=O)OC | 0.02 mg/kg | 1.5 nM | 12 nM |  |  | 95% | 20% | 59% | 35% |  |  |  | 
C=C1CC2(CCC3(O)[C@H]4Cc5ccc(O)c6c5[C@@]3(CCN4CC3CC3)C2O6)OC1=O (some centres undefined) |  | 1.8 nM | 6 nM |  |  |  |  |  |  | 50% | 16% | 85% | 
O=C1CC[C@@]2(O)[C@H]3Cc4ccc(O)c5c4[C@@]2(CCN3CC2CC2)[C@H]1O5 [NALTREXONE] | 0.007 mg/kg |  |  |  |  |  |  |  |  |  |  |  | 
C=C(COC1CCC2(O)C3Cc4ccc(O)c5c4[C@@]2(CCN3CC2CC2)C1O5)C(=O)OC (some centres undefined) | 0.07 mg/kg | 0.18 nM | 2.4 nM |  |  |  |  | 79% | 17% |  |  |  | 96%
C=C(C)C(=O)O[C@H]1CC[C@@]2(O)[C@H]3Cc4ccc(O)c5c4[C@@]2(CCN3CC2CC2)[C@H]1O5 | 0.02 mg/kg | 6.8 nM | 20 nM | 22% | 100% |  |  |  |  |  |  |  | 
